In the library only some 2.2% were active in any assay of this set; here they are far more common.
E-selectin induc – E-selectin induction on HUVECs | HUVEC E-selectin immunofluorescence imaging; normalized: neutral wells 0, TNF-alpha wells 100 | activation, % at 7.58 µM | 260,000 compounds, 0.37% hits;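 active = mean E-selectin-positive cell signal at least 10% of the positive control, reached in at least 60% of replicates, without over 20% cell loss; inconclusive = no rule given, readout overlaps actives, possibly toxicity-flagged; inactive = the rest, including those meeting only one limit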
Target sequence (P16581 whole entry, looked up): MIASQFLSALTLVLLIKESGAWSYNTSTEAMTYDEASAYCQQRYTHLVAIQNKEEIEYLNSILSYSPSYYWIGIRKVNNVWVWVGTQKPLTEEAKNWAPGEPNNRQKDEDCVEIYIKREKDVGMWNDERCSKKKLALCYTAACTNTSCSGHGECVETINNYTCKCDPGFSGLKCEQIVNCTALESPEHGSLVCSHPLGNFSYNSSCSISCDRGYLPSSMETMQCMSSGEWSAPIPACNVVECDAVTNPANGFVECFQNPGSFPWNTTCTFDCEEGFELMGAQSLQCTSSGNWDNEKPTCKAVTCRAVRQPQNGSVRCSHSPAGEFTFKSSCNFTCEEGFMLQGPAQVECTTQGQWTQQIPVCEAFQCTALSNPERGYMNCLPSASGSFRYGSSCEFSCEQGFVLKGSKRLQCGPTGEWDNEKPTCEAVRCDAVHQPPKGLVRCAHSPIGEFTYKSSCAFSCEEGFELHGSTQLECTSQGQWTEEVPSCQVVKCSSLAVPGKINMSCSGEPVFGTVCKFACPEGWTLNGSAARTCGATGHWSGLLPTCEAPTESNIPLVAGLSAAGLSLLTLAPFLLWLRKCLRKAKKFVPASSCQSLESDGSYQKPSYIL
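Read-out: % PE-positive cells | Test system: HUVEC | Doses: One compound dose added by pin transfer | Buffer or medium: EGM-2 over gelatin coat | Signal: Immunofluorescence imaging | Benchmarks: TNF-alpha, DMSO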
Statin myotox sup – suppression of simvastatin myotoxicity; 330,000 compounds, 0.78% hits; C2C12 myotubes + simvastatin, ATP luminescence, 48 h; scaled: DMSO 0, geranylgeraniol control 100; AID 602340; rescue of ATP level, % at 7.49 µM;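 active = mean ATP rescue above about 67%, or every replicate alone reaching that limit, limit read from the data, passing the limit was not always enough; inconclusive = no clear call, values can overlap the other calls; inactive = mean under the limit and some replicate under it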;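 also: myotubes were challenged with 10 µM simvastatin during compound exposure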
DENV2 CPE rescue – inhibitors of DENV2 cytopathic effect | DENV2-infected cells, cytopathic effect rescue, plate reader | CPE inhibition, % at 9.99 µM | 350,000 compounds, 1.7% hits | AID 651640; in the data active = CPE inhibition above about 20%, passing the limit was not always enough; inconclusive = no clear call, values can overlap the other calls; tested in BHK-21 cells;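 also: 0% = median of neutral control wells and 100% = median of positive control wells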
Starred values were filed as active, the others as inactive; ? = inconclusive; . = no result given.

SMILES	E-selectin induc	Statin myotox sup	DENV2 CPE rescue
Nc1nnc(SCC(=O)Nc2ccc(N3CCOCC3)c(Cl)c2)s1	-0.3	-53.6	10.2
COc1ccc2c3c([nH]c2c1)[C@@H](CO)N(C(=O)C1CCCCC1)CC31CCN(Cc2nccs2)CC1	0.6	.	4.9
CC(C)(C)Cc1c(-c2ccc(Br)cc2)nc2ccc(Br)cn12	0.1	0.5	101.1*
COc1ccc(S(=O)(=O)NC(N)=NCCc2ccccc2OC)cc1	.	1.5	-1.7
C[C@@H]1CCCCO[C@H](CN(C)C(=O)Nc2ccc(F)cc2)[C@H](C)CN([C@H](C)CO)C(=O)c2cc(NC(=O)Nc3ccc(F)cc3)ccc2O1	.	.	-1.1
COc1ccc2c3c([nH]c2c1)[C@H](CO)N(Cc1cccc(Cl)c1)CC31CCN(C(C)=O)CC1	-0.6	.	11.3
O=C(C[C@H]1C=C[C@H](NC(=O)C2CC2)[C@@H](CO)O1)NCCCN1CCOCC1	-0.6	-5.0	?
C[C@@H]1CCCCO[C@H](CN(C)C(=O)c2ccncc2)[C@@H](C)CN([C@@H](C)CO)C(=O)c2cc(N(C)C)ccc2O1	0.3	9.7	.
O=C(CN1CCCCC1)Nc1ccc(C(F)(F)F)cc1Cl	0.2	90.6*	6.5
CCCNC(=O)N(C)C[C@H]1Oc2cc(-c3ccncc3)ccc2S(=O)(=O)N([C@@H](C)CO)C[C@H]1C	-0.2	0.9	13.7
O=S(=O)(c1ccc(S(=O)(=O)N(Cc2ccco2)Cc2ccccc2Cl)cc1)N1CCCC1	.	93.5*	.
C[C@H]1CN([C@@H](C)CO)C(=O)c2cccc(NC(=O)CCCCCC(=O)Nc3ccccc3N)c2O[C@@H]1CN(C)C	7.1	.	23.4*
COc1ccc(NC(=O)Nc2ccc3c(c2)CC(=O)N([C@H](C)CO)C[C@@H](C)[C@H](CN(C)S(=O)(=O)c2ccc(OC)cc2)O3)cc1	0.5	-0.9	-7.5
O=[N+]([O-])c1cccc(NC(=S)N2CCc3ccccc32)c1	.	.	69.5*
COC(=O)C[C@@H]1CC[C@@H]2[C@@H](COc3ccc(NC(=O)NCc4ccccc4)cc3C(=O)N2C)O1	0.0	-3.4	-3.2
Cc1cc(C)n2c(SCc3ccc(Br)cc3)nnc2n1	.	.	-4.7
CN(C)CCCNC(=O)C[C@@H]1CC[C@H](NS(=O)(=O)c2ccccc2)[C@H](CO)O1	-0.2	-0.1	-2.8
CCNC(=O)C[C@H]1CC[C@H]2[C@@H](COc3ccc(NC(=O)Nc4ccccc4C)cc3C(=O)N2C)O1	0.1	22.3	-0.4
C[C@H]1CN([C@@H](C)CO)C(=O)Cc2cc(NS(=O)(=O)c3cccs3)ccc2O[C@H]1CN(C)C(=O)Nc1ccc(F)cc1	14.2	-20.8	1.0
C[C@H](CO)N1C[C@H](C)[C@@H](CN(C)S(=O)(=O)c2ccc(F)cc2)OCCCC[C@H](C)Oc2ccc(NS(=O)(=O)c3cccs3)cc2C1=O	1.3	.	-1.1
CCS(=O)(=O)N1CC(=O)N2[C@@H](CO)[C@@H](c3ccc(C#CC4CCCCC4)cc3)[C@@H]2C1	0.5	.	9.8
C[C@H]1CN([C@@H](C)CO)C(=O)Cc2cc(NC(=O)CCC(F)(F)F)ccc2O[C@@H]1CN(C)C(=O)NC1CCCCC1	0.1	21.6	-10.2
COc1ccc(-c2n[nH]c(C)c2-c2cc(OC)ccc2O)cc1	.	134.0*	.
CC(C)C#Cc1ccc([C@@H]2[C@@H](CO)N(C(=O)C3CCOCC3)[C@H]2C#N)cc1	0.7	-12.7	9.1
COc1ccc2c3c(n(C)c2c1)[C@@H](CO)N(Cc1ccccc1Cl)CC31CN(C(=O)CC2CC2)C1	0.0	.	14.0
SMILES	E-selectin induc	Statin myotox sup	DENV2 CPE rescue
C[C@@H]1CN([C@H](C)CO)C(=O)c2cc(C3=CCCC3)cnc2O[C@H]1CN(C)Cc1ccc(C(=O)O)cc1	0.5	-32.2	-0.4
COC(=O)/C=C1\N/C(=N\c2nc(C)cc(C)n2)N(c2ccc(C)cc2)C1=O	465.9*	-0.9	8.9
O=C(Cn1cnc2c(NCc3ccccc3)ncnc21)NCC1CCCO1 (configuration not stated)	-0.7	3.9	74.6*
Cc1ccc(NC(=S)N(CCN(C)C)Cc2cc3cccc(C)c3[nH]c2=O)cc1	.	113.8*	?
C[C@@H]1CN([C@@H](C)CO)C(=O)c2cc(Br)cnc2O[C@@H]1CN(C)Cc1ccncc1	-0.5	5.3	-3.8
O=C(c1cccnc1)N1CCCCN2[C@H](CO)[C@@H](c3ccc(C#Cc4cccnc4)cc3)[C@H]2C1	0.0	.	25.1*
CO[C@@H]1CC[C@@H]2CCN(C)C(=O)[C@H](C)[C@H](OC)CN(C)C(=O)c3cccc(C#N)c3OC[C@@H]1O2	0.1	-0.2	-2.4
COc1cccc(S(=O)(=O)N2C[C@@H](O)COC[C@@H]3O[C@H](CC(=O)N4CCCCC4)CC[C@H]32)c1	0.0	-3.3	12.6
CO[C@H]1CN(C)C(=O)c2cc(NS(C)(=O)=O)ccc2OC[C@@H](C)N(C(=O)c2ccc3c(c2)OCO3)C[C@H]1C	-0.1	-3.2	27.5*
CCNC(=O)C[C@H]1CC[C@H]2[C@H](COc3ccc(NS(=O)(=O)c4ccccc4C)cc3C(=O)N2C)O1	0.0	17.4	6.2
C[C@H](CO)N1C[C@H](C)[C@H](CN(C)Cc2ccccc2)Oc2ccc(NS(=O)(=O)c3ccccc3)cc2CC1=O	-0.3	18.1	54.6*
O=C(N[C@H]1CC[C@@H](CC(=O)N2CCCCC2)O[C@@H]1CO)c1ccccn1	-0.4	-5.0	-7.9
O=C(C[C@H]1CC[C@H](NC(=O)NC2CCCC2)[C@@H](CO)O1)NCc1ccc(F)cc1	0.1	5.5	-5.4
COc1ccc2c3c(n(C)c2c1)[C@H](CO)N(C)CC31CN(S(C)(=O)=O)C1	-0.2	.	22.6*
COc1ccc2c3c([nH]c2c1)[C@@H](CO)N(Cc1cccc(Cl)c1)CC31CCN(C(C)=O)CC1	-0.4	.	30.1*
CCCCC1OC2(C)OC(=N)C1(C#N)C(C#N)(C#N)C2c1ccccc1 (configuration not stated)	.	.	72.7*
C[C@H]1CN([C@@H](C)CO)C(=O)Cc2cc(NC(=O)Nc3ccc4c(c3)OCO4)ccc2O[C@@H]1CN(C)Cc1ccc(-c2ccccc2)cc1	.	76.4*	18.1
C[C@@H]1CN([C@H](C)CO)C(=O)c2cc(NS(=O)(=O)c3cn(C)cn3)ccc2O[C@@H]1CN(C)CC1CCCCC1	-0.1	0.1	-1.4
CC(C)(C)OC(=O)N1CCC(C(=O)N[C@H](Cc2ccccc2)C(=O)O)CC1	.	-1.6	.
COc1ccc(S(=O)(=O)Nc2ccc3c(c2)C(=O)N([C@H](C)CO)C[C@H](C)[C@H](CN(C)S(=O)(=O)c2ccc(F)cc2)OCCCC[C@@H](C)O3)cc1	0.1	?	-5.1
C[C@H](CO)N1C[C@H](C)[C@@H](CN(C)C)Oc2ncc(C#CCN(C)C)cc2C1=O	0.1	-9.5	14.1
CC1(C)CC(=O)C(C=NCCN2CCN(CC(=O)Nc3ccc(F)cc3)CC2)=C(O)C1	0.0	.	-5.9
CC(C)NC(=O)N(C)C[C@@H]1Oc2ncc(C#CCc3ccccc3)cc2C(=O)N([C@H](C)CO)C[C@H]1C	-0.4	2.4	-1.3
COc1ccc(NC(=O)Nc2ccc3c(c2)C(=O)N([C@H](C)CO)C[C@@H](C)[C@H](CN(C)C(=O)NC2CCCCC2)OCCCC[C@H](C)O3)cc1	-0.2	.	-1.4
CCCCN(C(=O)c1ccc2c(c1)NC(=O)CS2)c1ccccc1	.	-8.4	93.7*
O=C(COc1ccc(Cl)cc1)N1CCN(C(=O)Cc2ccccc2)CC1	.	4.3	.
CCCC(CCC(=O)Nc1cccc([N+](=O)[O-])c1)C(=O)O (configuration not stated)	3.6	-9.3	1.0

Screening results deposited in PubChem by Broad Institute.
